This sample holds only a part of the variants without activity.
B1: tRNA (parent)
chain: GUUCCGUUGGCGUAAUGGUAACGCGUCUCCCUCCUAAGGAGAAGACUGCGGGUUCGAGUCCCGUACGGAACG

Variants of: B1
Assay: yeast fitness relative to wild type (ratio to wild type); higher = fitter; tRNA-Arg(CCU), competitive growth, 37 C, YPD
Summary of the method: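 A pool of Saccharomyces cerevisiae strains, each with a tRNA-Arg(CCU) gene variant at the native genomic locus, was competed in YPD at 37°C for 24 hours across six parallel replicates. The variants had been chemically synthesised at a 3% per-site mutation rate over 69 sites, and gene amplicons before and after competition were read by 100-nucleotide paired-end sequencing. Darwinian fitness relative to wild type rested on changes in genotype frequencies. Genotypes required ≥ 100 starting reads, and estimates < 0.5 were set to 0.5.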

Point of comparison: GUUCCGUUGGCGUAAUGGUAACGCGUUUCCCUUCUAAGGAGAAGACUGCGAGUUCGAGUCCCGUACGGAGCG [C27U C33U G51A A70G], yeast fitness 0.555. Against it:
- GUUCCGUUGGCGUAAUGGUAACGCGUUUCCCUUCUAAGGCGAAGACUGCGGGUUAGAGUCCCGUGCGGAACG [C27U C33U A40C C55A A65G] — lower, 0.503
- GUUCCGUUGGCGUAAUGGUAACGCGUUUCCCUUCUAACGAGAAGACUGCGGGUUCGAGUCCUGUACGGAACG [C27U C33U G38C C62U] — lower, ≤ 0.5
- GUUCCGUUGGCGUAAUGGUAACGCGUUUCCUUCCUAAGGAGAAGACUACGGGUUCGAGUCCCGUACGGAACG [C27U C31U G48A] — higher, 1
- GUUCCGUUGGCGUAAUGGUAACGCGUUUCCCUCCUAAGGAGACGACUGCGGGUUCGAGUCCCGUACGGCACG [C27U A43C A69C] — higher, 0.754
- GUUCCGUUGGCGUAAUGGUAACGCGUUUUCCUCCUAAGGAGAAGACUGCGGGUUCGCGUCCCGUACGGAACG [C27U C29U A57C] — lower, ≤ 0.5
- GUUCCGUUGGCGUAAUGGUAACGCGUUUCCCUCCUAAGGAGAAGACUGCGGGUUCGAGUCACGUACGGUACG [C27U C61A A69U] — lower, 0.551
- GUUCCGUUGGCGUAAUGGUAACGCGUUUCUCUCCUAAGGAGAAGAUUGCGGGUGCGAGUCCCGUACGGAACG [C27U C30U C46U U54G] — lower, ≤ 0.5
- GUUCCGUUGGCGUAAUGGUAACGCGUUUCACUCCUAAGGAGAAGAGUGCGGGUUCGAGUCCCGUACGGAACG [C27U C30A C46G] — higher, 0.698
- GUUCCGUUGGCGUAAUGGUAACGCGUUUCCCUCCUAAGGAGAAGCCUGCGGGUUCGAGUCCCAUACGGAACG [C27U A45C G63A] — higher, 0.68
- GUUCCGUUGGCGUAAUGGUAACGCGUUUCUCUCCUAAGGAGCAGACUGCGGGUUCGACUCCCGUACGGAACG [C27U C30U A42C G58C] — lower, ≤ 0.5
- GUUCCGUUGGCGUAAUGGUAACGCGUUUCCCUUCUAAGGAGAAGACAGCGGGUUCGAGUCCCGUACGGACCG [C27U C33U U47A A70C] — lower, ≤ 0.5
- GUUCCGUUGGCGUAAUGGUAACGCGUUUCCCUUCUUAGGAGAAGACUGCGGGUUCGAGUCCCGUACGGAACG [C27U C33U A36U] — lower, ≤ 0.5
- GUUCCGUUGGCGUAAUGGUAACGCGUUUCCAUCCUAAGGAGAAGACUGCGGGUUCGAGUCCCGUACGGAACG [C27U C31A] — higher, 0.758
- GUUCCGUUGGCGUAAUGGUAACGCGUUUCCCUGCUAAGGAGAUGACUGCGGGUUCGAGUGCCGUACGGAACG [C27U C33G A43U C60G] — lower, ≤ 0.5
- GUUCCGUUGGCGUAAUGGUAACGCGUUUCCCUCCUAAGGAGAAGACUGCGGGUUAGAGUCCCGUACGGUACG [C27U C55A A69U] — lower, 0.549
- GUUCCGUUGGCGUAAUGGUAACGCGUUUCCCUCCUAAGGAGAAGCCUGCGGGUUCGAGUCCCGGACGGAACG [C27U A45C U64G] — higher, 0.584
- GUUCCGUUGGCGUAAUGGUAACGCGUUUCCUUCCUAAGGAGAAGACUGCGGGUUCGAGUGCCGUACGGAACG [C27U C31U C60G] — higher, 0.581
- GUUCCGUUGGCGUAAUGGUAACGCGUUUCCCUUCUAAGGAGAAGACUGCGGGUUCGAGUCCCGUACGGAACG [C27U C33U] — higher, 0.664
- GUUCCGUUGGCGUAAUGGUAACGCGUUUCCCUCCUAAGGAGAAGCCUGUGGGUUCAAGUCCCGUACGGAACG [C27U A45C C49U G56A] — lower, ≤ 0.5
- GUUCCGUUGGCGUAAUGGUAACGCGUUUCCCUCCUAAGGAGACGACUGUGGGUUCGAGUCCCGUACGGAACG [C27U A43C C49U] — higher, 0.757
- GUUCCGUUGGCGUAAUGGUAACGCGUUUCCUUCCUAAGGAGAAGACUGCGGGCUCGAGUCCCGUACGGAACG [C27U C31U U53C] — higher, 0.678
- GUUCCGUUGGCGUAAUGGUAACGCGUUUCCCUGCUAAGGAGAAGACUGCGGGUUCGGGUCCCGUACGGAACG [C27U C33G A57G] — lower, ≤ 0.5
- GUUCCGUUGGCGUAAUGGUAACGCGUUUCGCUGGUAAGGUGAAGACUGCGGCUUCCAGUCCCGUACGGAACG [C27U C30G C33G C34G A40U G52C G56C] — lower, ≤ 0.5
- GUUCCGUUGGCGUAAUGGUAACGCGUUUCCAUCCUAAGGAGAAGACUGCGGGUUCGAGUCCCGGACGGAACG [C27U C31A U64G] — lower, ≤ 0.5
- GUUCCGUUGGCGUAAUGGUAACGCGUUUCUCUCAUAAGGAGAAGACUGCGGGUUCGAGUCCAGUACGGAACG [C27U C30U C34A C62A] — lower, ≤ 0.5
- GUUCCGUUGGCGUAAUGGUAACGCGUUUCCCUCCUAAGGAGAAGACUGCGGGUUUGAGUUCCGUACGGAUCG [C27U C55U C60U A70U] — lower, ≤ 0.5
- GUUCCGUUGGCGUAAUGGUAACGCGUUUCCCUCCUAAGGAGAAGACUGCGGGUUCGAGUGCCGUACGGAACG [C27U C60G] — higher, 0.735
- GUUCCGUUGGCGUAAUGGUAACGCGUUUCCCUCGUAAGGAGAAGACUGCAGGUUCGAGUCCCGUACGCAACG [C27U C34G G50A G68C] — lower, ≤ 0.5
- GUUCCGUUGGCGUAAUGGUAACGCGUUUCCUUCCUAAGGAGAAGACUGCGGAUUCGAGUCCCGUACGGAACG [C27U C31U G52A] — higher, 0.639
- GUUCCGUUGGCGUAAUGGUAACGCGUUUCCCUCCUAAGGAGAAGUCUGCAGGUUCGAGUCCCGUACGGCACG [C27U A45U G50A A69C] — lower, ≤ 0.5
- GUUCCGUUGGCGUAAUGGUAACGCGUUUACCUCCUAACGAGAAGACUGCGGGUUCGGGUCUCGUACGGAACG [C27U C29A G38C A57G C61U] — lower, ≤ 0.5
- GUUCCGUUGGCGUAAUGGUAACGCGUUUCCCUCCUAAGGAGAAGACUGCGGGUUCGAGUCCCGUUCGGAACG [C27U A65U] — higher, 0.99
- GUUCCGUUGGCGUAAUGGUAACGCGUUUCCCUCCUAAGGAGAAGACUGUGGGUACGGGUCCCGUAAGGAACG [C27U C49U U54A A57G C66A] — higher, 0.629
- GUUCCGUUGGCGUAAUGGUAACGCGUUUCCCUCUUAAGGACAAGACGGCGGGUUCGAGUCCCGUACGGAACG [C27U C34U G41C U47G] — lower, ≤ 0.5
- GUUCCGUUGGCGUAAUGGUAACGCGUUUCUCUCCUAAGGAGAAGACUGCGGGUUCGAGUCCCGUACGGAGCG [C27U C30U A70G] — higher, 0.624
- GUUCCGUUGGCGUAAUGGUAACGCGUUUCCCUCCUAAGGAGAAGACUGCGGGUUCGAGUCCCGUGCGAAACG [C27U A65G G68A] — higher, 0.563
- GUUCCGUUGGCGUAAUGGUAACGCGUUUCCAUCCGAAGGAGAAGACUGCGGGUUGGAGUCCCGUACGGAACG [C27U C31A U35G C55G] — lower, ≤ 0.5

Reference: the RNAGym collection of RNA variant scans (doi:10.1126/science.aae0568)
